The results in this text go back to ChEMBL document CHEMBL1156577, “Moromycins A and B, isolation and structure elucidation of C-glycosylangucycline-type antibiotics from Streptomyces sp. KY002” (2008).

One experiment relates to L1210. The experiment can be described thus: Cytotoxicity against cultured mouse L1210 cells.
Another experiment deals with NCI-H460. The experiment is described as follows: Cytotoxicity against human H460 cells after 48 hrs by SRB assay. Type of experiment: functional. The note with it: NCI-H460, 48 h; for CC50: read-out: LC50 (the source's name). The procedure, abridged:
(§1)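 In vitro: human lung H-460 and human breast MCF-7 cell lines exposed to drugs for 48 h. Growth read by sulforhodamine B (SRB) staining.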

For a further experiment, the system named is MCF7. The experiment is described as follows: Cytotoxicity against human MCF7 cells after 48 hrs by SRB assay. Type of experiment: functional. The note with it: MCF7, 48 h; for CC50: read-out: LC50 (the source's name). The procedure, abridged:
as §1

Broadly, the GI50 is the concentration giving 50% growth inhibition. Broadly, the TGI is the concentration giving total growth inhibition.

In brackets after ≈: the same amount, converted by molar mass.

For `CC[C@@]1(O)C[C@H](O[C@H]2C[C@H](N(C)C)[C@H](O[C@H]3C[C@H](O)[C@H](O[C@H]4CCC(=O)[C@H](C)O4)[C@H](C)O3)[C@H](C)O2)c2c(cc3c(c2O)C(=O)c2c(O)cccc2C3=O)[C@H]1C(=O)OC` [ACLARUBICIN], the ID50 in the experiment with L1210 worked out at 0.12 µg/mL (≈ 0.148 µM).
`CC[C@@]1(O)C[C@H](O[C@H]2C[C@H](N(C)C)[C@H](O[C@H]3C[C@@H]4O[C@H]5CC(=O)[C@@H](C)O[C@H]5O[C@@H]4[C@H](C)O3)[C@H](C)O2)c2c(cc3c(c2O)C(=O)c2c(O)cccc2C3=O)[C@H]1C(=O)OC` [ACLACINOMYCIN B] registered an ID50 in the experiment on L1210 of 0.24 µg/mL (≈ 0.296 µM).
With `C[C@@H]1O[C@@H](O[C@H]2CC[C@H](O[C@@]3(C)CC(=O)c4c(ccc5c4C(=O)c4ccc([C@H]6C[C@H]7O[C@H]8CC(=O)[C@H](C)O[C@H]8O[C@@H]7[C@@H](C)O6)c(O)c4C5=O)C3)O[C@H]2C)C=CC1=O` [MOROMYCIN A], in the experiment on NCI-H460, it took 18.7 µM to inhibit growth by half (GI50), the total growth inhibition concentration (TGI) is 51.2 µM and the CC50 came to 69.1 µM. In the experiment on MCF7, the GI50 came to 25.1 µM, net growth stopped (TGI) at 38.9 µM and the CC50 was 55 µM.
For `C[C@@H]1O[C@H]2O[C@@H]3[C@@H](C)O[C@@H](c4ccc5c(c4O)C(=O)c4ccc6c(c4C5=O)C(=O)C[C@](C)(O)C6)C[C@H]3O[C@H]2CC1=O` [MOROMYCIN B], in the experiment with NCI-H460, the GI50 was determined as 4.1 µM, the TGI was determined as 14.1 µM and the CC50 amounted to 52.3 µM. Further, in the experiment with MCF7, growth was halved (GI50) at 5.6 µM, the concentration for total growth inhibition (TGI) stood at 9.2 µM and the CC50 was 16.3 µM.
Take `C[C@@H]1O[C@@H](O[C@H]2CC[C@H](O[C@@]3(C)CC(=O)[C@]4(O)C5=C(C=C[C@]4(O)C3)C(=O)c3c(ccc([C@H]4C[C@H]6O[C@H]7CC(=O)[C@H](C)O[C@H]7O[C@@H]6[C@@H](C)O4)c3O)C5=O)O[C@H]2C)C=CC1=O` [SAQUAYAMYCIN B]: in the experiment on NCI-H460, it took 12.2 µM to inhibit growth by half (GI50), the TGI amounted to 26.5 µM and the CC50 worked out at 34.3 µM. Also, in the experiment with MCF7, the GI50 turned out to be 15.2 µM, net growth stopped (TGI) at 21.3 µM and the CC50 is 28.1 µM.
